Measurements taken from ChEMBL document CHEMBL3407362, “Design and synthesis of potent and multifunctional aldose reductase inhibitors based on quinoxalinones” (J Med Chem, 2015).
The source made the active and inactive calls. The calls are words filed in the database; no cut-off is given here.

Key:
[1] = Antioxidant activity assessed as DPPH scavenging activity at 100 uM after 30 mins by UV spectrophotometry; assay type: physicochemical; conditions: 0.5 h
[2] = Antioxidant activity assessed as DPPH scavenging activity after 30 mins by UV spectrophotometry; assay type: physicochemical
[3] = system: Brain; experiment: Antioxidant activity in rat brain assessed as inhibition of lipid peroxidation by TBARS assay; assay type: functional, tissue-based
Method in brief: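 Fresh rat brain homogenized in ice-cold saline, centrifuged; lipoperoxidation driven by Fe(III)/ascorbic acid, compounds at 100 μM; malondialdehyde measured as TBARS (trichloroacetic acid, then thiobarbituric acid, red color at 532 nm); protein by Coomassie method.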

[4] = biological target: Aldo-keto reductase family 1 member B1 (Rattus norvegicus, UniProt P07943); experiment: Inhibition of Wistar rat lenses ALR2 using D,L-glyceraldehyde as substrate preincubated for 10 mins before substrate addition measured after 4 mins by spectrophotometry
[5] = species: Rattus norvegicus; experiment: Selectivity ratio for Wistar rat lenses ALR2 over Wistar rat kidney ALR1; assay type: tissue-based; conditions: Lens of camera-type eye
[6] = Antioxidant activity assessed as DPPH scavenging activity at 50 uM after 30 mins by UV spectrophotometry; assay type: physicochemical; conditions: 0.5 h
[7] = Antioxidant activity assessed as DPPH scavenging activity at 10 uM after 30 mins by UV spectrophotometry; assay type: physicochemical; conditions: 0.5 h

Structure (SMILES)	IC50 [4]	Selectivity ratio [5]	other results
O=C(O)Cn1c(=O)c(-c2ccc(O)cc2O)nc2ccc(Br)cc21	91 nM		
O=C(O)Cn1c(=O)c(Sc2ccc(Br)cc2)nc2cc(Br)ccc21	319 nM	10.2	
O=C(O)Cn1c(=O)c(Sc2ccc(Cl)cc2)nc2ccc(F)cc21	56 nM	3.1	
O=C(O)Cn1c(=O)c(Cc2ccccc2)nc2ccccc21	1110 nM		
O=C(O)Cn1c(=O)c(Oc2ccccc2)nc2ccccc21	468 nM	12.5	
O=C(O)Cn1c(=O)c(-c2ccccc2)nc2ccccc21	5980 nM		
O=C(O)Cn1c(=O)c(-c2ccc(O)cc2O)nc2ccc(Cc3ccc(F)cc3)cc21	3340 nM		
O=C(O)Cn1c(=O)c(Sc2ccc(Br)cc2)nc2ccc(Cl)cc21	326 nM	6.1	
O=C(O)Cn1c(=O)c(Sc2ccccc2)nc2ccccc21	421 nM	2.7	
O=C(O)Cn1c(=O)c(Sc2ccc(Br)cc2)nc2ccccc21	296 nM	6.9	
O=C(O)Cn1c(=O)c(-c2ccc(O)cc2O)nc2ccccc21	397 nM		
O=C(O)Cn1c(=O)c(Sc2ccc(Br)cc2)nc2ccc(Br)cc21	467 nM	3.7	
O=C(O)Cn1c(=O)c(-c2ccc(O)cc2O)nc2ccc(F)cc21	32 nM		
O=C(O)Cn1c(=O)c(-c2ccc(O)cc2O)nc2cc(Br)ccc21	139 nM		
O=C(O)Cn1c(=O)c(Sc2ccc(Br)cc2)nc2ccc(F)cc21	191 nM	1.9	
O=C(O)Cn1c(=O)c(CCc2ccc(O)cc2)nc2ccc(F)cc21	652 nM		Activity [1]: 14.7%
O=C(O)Cn1c(=O)c(-c2c[nH]c3ccccc23)nc2ccc(Br)cc21	368 nM		
O=C(O)Cn1c(=O)c(-c2ccc(F)cc2)nc2ccc(Cl)cc21	1520 nM		
O=C(O)Cn1c(=O)c(-c2ccc(F)cc2)nc2ccccc21	3380 nM		
O=C(O)Cn1c(=O)c(Sc2ccc(Cl)cc2)nc2ccc(Cl)cc21	158 nM	5.1	
O=C(O)Cn1c(=O)c(-c2c[nH]c3ccccc23)nc2ccccc21	639 nM		
COc1cc(/C=C/c2nc3ccccc3n(CC(=O)O)c2=O)ccc1O	419 nM		Activity [1]: 95.4%; Activity [6]: 68.8%; Activity [7]: 39.6%; IC50 [2]: 24100 nM; inhibition [3]: Active

Now from value to compound, other results behind:

IC50 [4]	Structure (SMILES)	Selectivity ratio [5]	other results
182 nM	O=C(O)Cn1c(=O)c(/C=C/c2ccc(O)cc2)nc2ccccc21		Activity [1]: 71.8%; IC50 [2]: 51500 nM; inhibition [3]: Active
4180 nM	COc1ccc(/C=C/c2nc3ccccc3n(CC(=O)O)c2=O)cc1		
395 nM	O=C(O)Cn1c(=O)c(Sc2ccc(Cl)cc2)nc2ccc(Br)cc21	8.3	
63 nM	O=C(O)Cn1c(=O)c(-c2ccc(O)cc2O)nc2cc(F)ccc21		
69 nM	O=C(O)Cn1c(=O)c(-c2ccc(O)cc2O)nc2ccc(Cl)cc21		
2130 nM	O=C(O)Cn1c(=O)c(-c2ccc(F)cc2)nc2ccc(-c3ccc(F)cc3)cc21		
2590 nM	O=C(O)Cn1c(=O)c(-c2ccc(O)cc2)nc2ccccc21		
798 nM	O=C(O)Cn1c(=O)c(CCc2ccc(O)cc2)nc2ccccc21		Activity [1]: 16.2%
238 nM	O=C(O)Cn1c(=O)c(-c2cc3ccccc3s2)nc2ccc(Cl)cc21		
874 nM	O=C(O)Cn1c(=O)c(-c2ccc(F)cc2)nc2ccc(F)cc21		
273 nM	O=C(O)Cn1c(=O)c(Sc2ccc(Cl)cc2)nc2ccccc21	1.9	
95 nM	O=C(O)Cn1c(=O)c(-c2ccc(O)cc2O)nc2cc(Cl)ccc21		
153 nM	O=C(O)Cn1c(=O)c(/C=C/c2ccc(O)cc2)nc2ccc(F)cc21		Activity [1]: 67.2%; inhibition [3]: Active
